Results as given in ChEMBL document CHEMBL3259545, “Novel pyrrolobenzoxaboroles: design, synthesis, and biological evaluation against Trypanosoma brucei” (Eur J Med Chem, 2014).
Converted amounts (≈) assume the structure as drawn. The source made the active and inactive calls. No cut-off for these calls is given here.

How the values were obtained:
L929 = experiment: Cytotoxicity against mouse L929 cells assessed as cell viability after 72 hrs by alamar blue assay; assay type: cell-based; conditions: L929, 72 h
Outline: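 L929 mouse fibroblasts grown in DMEM with 10% FBS and 1% penicillin/streptomycin, kept sub-confluent. Seeded from a 1 × 10⁴/mL suspension, attached overnight, then medium renewed and DMSO-diluted compounds added. Incubated 72 h at 37 °C, 5% CO₂. Resazurin added for another 3–4 h, fluorescence read at ex 544/em 590 nm.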

[1] = tested on: Trypanosoma brucei brucei; experiment: Antitrypanosomal activity against Trypanosoma brucei brucei 427 after 72 hrs by alamar blue assay; assay type: functional, organism-based; conditions: Trypanosoma brucei, 427, 72 h
Outline: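 Bloodstream T. b. brucei 427 kept in log phase in HMI-9 with 10% FBS, 10% Serum Plus and penicillin/streptomycin, subcultured every 2–3 days. Final density 1.0 × 10⁵/mL with 0.4% DMSO, exposed to serially diluted compounds for 72 h at 37 °C, 5% CO₂. Resazurin added for another 2–4 h, fluorescence read at ex 544/em 590 nm. IC50 from sigmoidal fits of triplicate points.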

[2] = tested on: Trypanosoma brucei brucei; experiment: Trypanocidal activity against bloodstream stage of Trypanosoma brucei brucei infected in acute BALB/c mouse assessed as animal survival rate at 50 mg/kg, ip bid administered for 5 days initiated 24 hrs post infection; assay type: functional; conditions: route intraperitoneal
Outline: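 Female BALB/c mice infected i.p. with 600 T. b. brucei 221 bloodstream parasites; from 24 h post-infection, dosed 50 mg/kg i.p. twice daily for 5 days in 5% ethanol/45% sterile deionized water/50% PEG400. Parasitaemia was checked on trypan-blue-stained tail-vein blood smears every other day for 10 days, then weekly; survival was followed to day 30.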

[3] = tested on: Trypanosoma brucei brucei; experiment: Trypanocidal activity against bloodstream stage of Trypanosoma brucei brucei infected in acute BALB/c mouse assessed as clearance of blood parasite on day 30 at 50 mg/kg, ip bid administered for 5 days initiated 24 hrs post infection; assay type: functional; conditions: route intraperitoneal
Outline: (§1)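 Female BALB/c mice infected i.p. with 600 T. b. brucei 221 parasites. Starting 24 h after infection, compounds were given i.p. at 50 mg/kg twice daily for 5 days, in 5% ethanol/45% water/50% PEG400. Untreated mice served as controls. Parasitemia was checked by trypan-blue-stained tail-vein blood smears every other day for ten days, then weekly, with survival followed to day 30.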

[4] = tested on: Trypanosoma brucei brucei; experiment: Trypanocidal activity against bloodstream stage of Trypanosoma brucei brucei infected in acute BALB/c mouse assessed as extension of animal survival at 50 mg/kg, ip bid administered for 5 days initiated 24 hrs post infection; assay type: functional, organism-based; parameters: dose 50 mg/kg; outline: as §1

| Compound | IC50 (L929) | IC50 [1] | survival at 50 mg/kg [2] | Activity [3] | Activity [4] |
| --- | --- | --- | --- | --- | --- |
| O=C(c1ccc(CO)cc1)c1ccn(-c2ccc3c(c2)B(O)OC3)c1 | 9.31 µg/mL (≈ 27.9 µM) | 0.04 µg/mL (≈ 0.12 µM) | – | – | – |
| O=C(c1ccn(-c2ccc3c(c2)B(O)OC3)c1)c1cccs1 | > 10 µg/mL | 0.08 µg/mL (≈ 0.259 µM) | – | – | – |
| CC(=O)c1ccn(-c2ccc3c(c2)B(O)OC3)c1 | > 10 µg/mL | 0.56 µg/mL (≈ 2.32 µM) | – | – | – |
| O=C(c1ccccc1)c1ccn(-c2ccc3c(c2)B(O)OC3)c1 | > 10 µg/mL | 0.09 µg/mL (≈ 0.297 µM) | 100% | 100% | – |
| NCc1ccc(C(=O)c2ccn(-c3ccc4c(c3)B(O)OC4)c2)cc1 | > 10 µg/mL | 0.18 µg/mL (≈ 0.542 µM) | – | – | – |
| OB1OCc2ccc(-n3ccc(Cc4ccccc4)c3)cc21 | > 10 µg/mL | 2.17 µg/mL (≈ 7.5 µM) | – | – | – |
| CC(=O)OCc1ccc(C(=O)c2ccn(-c3ccc4c(c3)B(O)OC4)c2)cc1 | 10 µg/mL (≈ 26.7 µM) | 0.03 µg/mL (≈ 0.08 µM) | – | – | – |
| O=C(Cc1ccccc1)c1ccn(-c2ccc3c(c2)B(O)OC3)c1 | > 10 µg/mL | 0.29 µg/mL (≈ 0.914 µM) | – | – | – |
| O=C(c1ccc(F)cc1)c1ccn(-c2ccc3c(c2)B(O)OC3)c1 | > 10 µg/mL | 0.16 µg/mL (≈ 0.498 µM) | – | – | – |
| CNC(=O)c1cccn1-c1ccc2c(c1)B(O)OC2 | > 10 µg/mL | 0.86 µg/mL (≈ 3.36 µM) | – | – | – |
| O=C(c1ccn(-c2ccc3c(c2)B(O)OC3)c1)c1cccc2ccccc12 | 5.59 µg/mL (≈ 15.8 µM) | 0.4 µg/mL (≈ 1.13 µM) | – | – | – |
| O=C(CCCN1C(=O)c2ccccc2C1=O)c1ccn(-c2ccc3c(c2)B(O)OC3)c1 | > 10 µg/mL | 0.72 µg/mL (≈ 1.74 µM) | – | – | – |
| CCCNC(=O)c1cccn1-c1ccc2c(c1)B(O)OC2 | > 10 µg/mL | 3.21 µg/mL (≈ 11.3 µM) | – | – | – |
| NCCCC(=O)c1ccn(-c2ccc3c(c2)B(O)OC3)c1 | > 10 µg/mL | 4.02 µg/mL (≈ 14.1 µM) | – | – | – |
| O=C(c1cccc(Cl)c1)c1ccn(-c2ccc3c(c2)B(O)OC3)c1 | > 10 µg/mL | 0.35 µg/mL (≈ 1.04 µM) | – | – | – |
| O=C(O)c1cccn1-c1ccc2c(c1)B(O)OC2 | > 10 µg/mL | 0.13 µg/mL (≈ 0.535 µM) | – | – | – |
| OB1OCc2ccc(-n3cccc3Sc3ccccc3Cl)cc21 | > 10 µg/mL | 2.89 µg/mL (≈ 8.46 µM) | – | – | – |
| COc1ccccc1C(=O)c1ccn(-c2ccc3c(c2)B(O)OC3)c1 | > 10 µg/mL | 0.17 µg/mL (≈ 0.51 µM) | – | – | – |
| COc1cc(C(=O)c2ccn(-c3ccc4c(c3)B(O)OC4)c2)cc(OC)c1OC | 1.15 µg/mL (≈ 2.92 µM) | 0.16 µg/mL (≈ 0.407 µM) | – | – | – |
| O=C(c1ccn(-c2ccc3c(c2)B(O)OC3)c1)c1ccccc1Cl | > 10 µg/mL | 0.28 µg/mL (≈ 0.829 µM) | – | – | – |
| O=C(NCCc1ccccc1)c1cccn1-c1ccc2c(c1)B(O)OC2 | > 10 µg/mL | 0.68 µg/mL (≈ 1.96 µM) | – | – | – |

| Compound | IC50 (L929) | IC50 [1] | survival at 50 mg/kg [2] | Activity [3] | Activity [4] |
| --- | --- | --- | --- | --- | --- |
| Cc1ccsc1C(=O)c1ccn(-c2ccc3c(c2)B(O)OC3)c1 | > 10 µg/mL | 0.11 µg/mL (≈ 0.34 µM) | – | – | – |
| OB1OCc2ccc(-n3cc(Sc4ccc(Cl)c(Cl)c4)c4ccccc43)cc21 | > 10 µg/mL | > 5 µg/mL | – | – | – |
| Cc1ccccc1C(=O)c1ccn(-c2ccc3c(c2)B(O)OC3)c1 | > 10 µg/mL | 0.56 µg/mL (≈ 1.77 µM) | – | – | – |
| COc1ccc(CNC(=O)c2cccn2-c2ccc3c(c2)B(O)OC3)cc1 | > 10 µg/mL | 0.7 µg/mL (≈ 1.93 µM) | – | – | – |
| O=C(c1ccn(-c2ccc3c(c2)B(O)OC3)c1)c1ccc(Cl)cc1Cl | > 10 µg/mL | 1.12 µg/mL (≈ 3.01 µM) | – | – | – |
| O=C(c1ccc(F)cc1)c1cccn1-c1ccc2c(c1)B(O)OC2 | > 10 µg/mL | 0.4 µg/mL (≈ 1.25 µM) | – | – | – |
| OB1OCc2ccc(-n3cc(Sc4cccc(Cl)c4)c4ccccc43)cc21 | > 10 µg/mL | > 5 µg/mL | – | – | – |
| OB1OCc2ccc(-n3cc(Sc4ccc5ccccc5c4)c4ccccc43)cc21 | > 10 µg/mL | > 5 µg/mL | – | – | – |
| OB1OCc2ccc(-n3cccc3)cc21 | > 10 µg/mL | 1.98 µg/mL (≈ 9.95 µM) | – | – | – |
| Cc1ccc(C(=O)c2ccn(-c3ccc4c(c3)B(O)OC4)c2)cc1 | > 10 µg/mL | 0.08 µg/mL (≈ 0.252 µM) | – | – | – |
| COc1ccc([S+]([O-])c2cn(-c3ccc4c(c3)B(O)OC4)c3ccccc23)cc1 (configuration not stated) | > 10 µg/mL | 1.56 µg/mL (≈ 3.87 µM) | – | – | – |
| CC(=O)c1cccn1-c1ccc2c(c1)B(O)OC2 | > 10 µg/mL | 0.69 µg/mL (≈ 2.86 µM) | – | – | – |
| CCCCCC(=O)c1ccn(-c2ccc3c(c2)B(O)OC3)c1 | > 10 µg/mL | 0.09 µg/mL (≈ 0.303 µM) | – | – | – |
| O=C(c1ccc(O)cc1)c1ccn(-c2ccc3c(c2)B(O)OC3)c1 | > 10 µg/mL | 0.06 µg/mL (≈ 0.188 µM) | – | – | Active |
| COc1ccc(Sc2cn(-c3ccc4c(c3)B(O)OC4)c3ccccc23)cc1 | > 10 µg/mL | > 5 µg/mL | – | – | – |
| O=C(c1ccc(Cl)cc1Cl)c1cccn1-c1ccc2c(c1)B(O)OC2 | > 10 µg/mL | 1.43 µg/mL (≈ 3.84 µM) | – | – | – |
| OB1OCc2ccc(-n3cc(Sc4ccc(Cl)cc4)c4ccccc43)cc21 | > 10 µg/mL | > 5 µg/mL | – | – | – |
| Cc1ccc(C(=O)c2ccn(-c3ccc4c(c3)B(O)OC4)c2)s1 | > 10 µg/mL | 0.07 µg/mL (≈ 0.217 µM) | 100% | 100% | – |
| COc1ccc(S(=O)(=O)c2cn(-c3ccc4c(c3)B(O)OC4)c3ccccc23)cc1 | > 10 µg/mL | > 5 µg/mL | – | – | – |
| OB1OCc2ccc(-n3cccc3Sc3ccc(Cl)c(Cl)c3)cc21 | > 10 µg/mL | > 5 µg/mL | – | – | – |
| OB1OCc2ccc(-n3cccc3Sc3ccc(Cl)cc3)cc21 | > 10 µg/mL | 1.16 µg/mL (≈ 3.4 µM) | – | – | – |

| Compound | IC50 (L929) | IC50 [1] | survival at 50 mg/kg [2] | Activity [3] | Activity [4] |
| --- | --- | --- | --- | --- | --- |
| OB1OCc2ccc(-n3cc(Sc4ccccc4O)c4ccccc43)cc21 | > 10 µg/mL | > 5 µg/mL | – | – | – |
| O=[N+]([O-])c1ccc(Sc2cn(-c3ccc4c(c3)B(O)OC4)c3ccccc23)cc1 | > 10 µg/mL | > 5 µg/mL | – | – | – |
| O=C(c1ccc(Cl)cc1)c1ccn(-c2ccc3c(c2)B(O)OC3)c1 | > 10 µg/mL | 0.21 µg/mL (≈ 0.622 µM) | – | – | – |
| O=C(c1ccccc1)c1ccn(-c2ccccc2)c1 | > 10 µg/mL | > 5 µg/mL | – | – | – |
| O=C(NC1CCCCC1)c1cccn1-c1ccc2c(c1)B(O)OC2 | > 10 µg/mL | 2.85 µg/mL (≈ 8.79 µM) | – | – | – |
| CCCC(=O)c1ccn(-c2ccc3c(c2)B(O)OC3)c1 | > 10 µg/mL | 0.11 µg/mL (≈ 0.409 µM) | – | – | – |
| CCNC(=O)c1cccn1-c1ccc2c(c1)B(O)OC2 | > 10 µg/mL | 1.85 µg/mL (≈ 6.85 µM) | – | – | – |
| COc1ccc(C(=O)c2ccn(-c3ccc4c(c3)B(O)OC4)c2)cc1 | > 10 µg/mL | 0.11 µg/mL (≈ 0.33 µM) | – | – | – |
| O=C(NCc1ccccc1)c1cccn1-c1ccc2c(c1)B(O)OC2 | > 10 µg/mL | 0.8 µg/mL (≈ 2.41 µM) | – | – | – |
| Cc1cccc(C(=O)c2ccn(-c3ccc4c(c3)B(O)OC4)c2)c1 | > 10 µg/mL | 0.09 µg/mL (≈ 0.284 µM) | – | – | – |
| O=C(CCc1ccccc1)c1ccn(-c2ccc3c(c2)B(O)OC3)c1 | > 10 µg/mL | 0.19 µg/mL (≈ 0.574 µM) | – | – | – |
| OB1OCc2ccc(-n3ccc4ccccc43)cc21 | > 10 µg/mL | > 5 µg/mL | – | – | – |
| OB1OCc2ccc(-n3cc(Sc4ccc(F)cc4)c4ccccc43)cc21 | > 10 µg/mL | > 5 µg/mL | – | – | – |
| O=C(c1ccccc1)c1ccn(-c2ccc3c(c2)C(O)OC3)c1 (configuration not stated) | 8.18 µg/mL (≈ 26.8 µM) | > 5 µg/mL | – | – | – |
| O=C(c1ccccc1)c1cccn1-c1ccc2c(c1)B(O)OC2 | > 10 µg/mL | 0.34 µg/mL (≈ 1.12 µM) | – | – | – |
| Nc1ccc(C(=O)c2ccn(-c3ccc4c(c3)B(O)OC4)c2)cc1 | 3.9 µg/mL (≈ 12.3 µM) | 0.03 µg/mL (≈ 0.0943 µM) | 100% | 100% | – |
| CCc1ccc(C(=O)c2ccn(-c3ccc4c(c3)B(O)OC4)c2)cc1 | > 10 µg/mL | 0.07 µg/mL (≈ 0.211 µM) | – | – | Active |
| O=C(c1ccn(-c2ccc3c(c2)B(O)OC3)c1)C1CCCCC1 | > 10 µg/mL | 0.13 µg/mL (≈ 0.42 µM) | – | – | – |
| OB1OCc2ccc(-n3cc(Sc4ccc(O)cc4)c4ccccc43)cc21 | > 10 µg/mL | > 5 µg/mL | – | – | – |
| O=C(c1ccccc1Cl)c1cccn1-c1ccc2c(c1)B(O)OC2 | > 10 µg/mL | 0.7 µg/mL (≈ 2.07 µM) | – | – | – |
